Legend:
[1] = test system: Mus musculus; test: Compound was tested for its ability to enhance nonspecific resistance to expt. fungal infection in mice immunosuppressed with cyclophosphamide and infected with candida albicans at 3x 0.1 mg/kg/day; survival increase = 0/6; assay type: functional
How it was run: (§1)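 Groups of 10 mice in a controlled room. Test substance or vehicle (distilled water) was given ip on days 1, 3 and 5. Cyclophosphamide 30 mg/kg po was given on days 2, 4 and 6. One hour after the last cyclophosphamide dose, mice were challenged with C. albicans at a level set for 70–90% mortality within 10 days in vehicle controls. Survival over 10 days was scored as (treated − CP-only survivors)/(unsuppressed control − CP-only survivors).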

[2] = test system: Mus musculus; test: Compound was tested for its ability to enhance nonspecific resistance to expt. fungal infection in mice immunosuppressed with cyclophosphamide and infected with candida albicans at 3x100 mg/kg/day; survival increase = 0/6; assay type: functional; how it was run: as §1
[3] = test system: Mus musculus; test: Compound was tested for its ability to enhance nonspecific resistance to expt. fungal infection in mice immunosuppressed with cyclophosphamide and infected with candida albicans at 3x10 mg/kg/day; survival increase = 0/6; assay type: functional; how it was run: as §1
[4] = test system: Mus musculus; test: Compound was tested for its ability to enhance nonspecific resistance to expt. fungal infection in mice immunosuppressed with cyclophosphamide and infected with candida albicans at 3x1 mg/kg/day; survival increase = 1/6; assay type: functional; how it was run: as §1
[5] = test system: Mus musculus; test: Compound was tested for its ability to enhance nonspecific resistance to expt. fungal infection in mice immunosuppressed with cyclophosphamide and infected with candida albicans at 3x100 mg/kg/day; survival increase = 2/6; assay type: functional; how it was run: as §1
[6] = test system: Mus musculus; test: Compound was tested for its ability to enhance nonspecific resistance to expt. fungal infection in mice immunosuppressed with cyclophosphamide and infected with candida albicans at 3x10 mg/kg/day; survival increase = 2/6; assay type: functional; how it was run: as §1
[7] = test system: Mus musculus; test: Compound was tested for its ability to enhance nonspecific resistance to expt. fungal infection in mice immunosuppressed with cyclophosphamide and infected with candida albicans at 3x1 mg/kg/day; survival increase = 0/6; assay type: functional; how it was run: as §1
[8] = test system: Mus musculus; test: Compound was tested for its ability to enhance nonspecific resistance to expt. fungal infection in mice immunosuppressed with cyclophosphamide and infected with candida albicans at 3x100 mg/kg/day; survival increase = 1/6; assay type: functional; how it was run: as §1
[9] = test system: Mus musculus; test: Compound was tested for its ability to enhance nonspecific resistance to expt. fungal infection in mice immunosuppressed with cyclophosphamide and infected with candida albicans at 3x 0.1 mg/kg/day;survival increase = 0/6; assay type: functional; how it was run: as §1
[10] = organism: Mus musculus; test: Compound was tested for its effect on number of total spleen cells at 0.25 microg daily dose in mouse; assay type: functional
How it was run: (§2)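 Female HAN–NmRi mice (3–4 weeks) got thioglycolate ip and the dose ip in 0.5 mL on days 1–3, and spleens were taken on day 4. B cells were stained with FITC goat anti-mouse IgG. T cells were stained with rat anti-Thy-1 and then FITC goat anti-rat Ig. Cells were counted by fluorescence microscopy and reported in millions as mean ± SEM with p values.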

[11] = organism: Mus musculus; test: Compound was tested for its effect on number of T cells at 25 microg daily dose in mouse; assay type: functional, T-cell; how it was run: as §2
[12] = organism: Mus musculus; test: Compound was tested for its effect on number of total spleen cells at 2.5 microg daily dose in mouse; assay type: functional; how it was run: as §2
[13] = organism: Mus musculus; test: Compound was tested for blast transformation ability of lymphocytes, stimulated in vitro with Concanavalin A expressed as amount of [3H]thymidine incorporated in lymphocyte DNA at 25 microg daily dose in mouse; assay type: functional
How it was run: (§3)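 Female HAN–NmRi mice (3–4 weeks, 17–20 g) got 1 mL thioglycolate ip, then the dose in 0.5 mL ip one hour later, repeated on days 2 and 3. On day 4, spleen lymphocytes were taken at 1 × 10^6/mL in RPMI 1640 with 10% FCS and stimulated with Con A at 16, 8 or 4 μg/mL for 2 days at 37 °C, 5% CO2. [3H]thymidine was then added for 16 h and counted by β-counter. Results are cpm, n = 5.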

[14] = organism: Mus musculus; test: Compound was tested for immunomodulatory effect on macrophage activation without costimulation with PMA measured as UV absorption difference with test sample at 25 microg daily dose and blank/mg of cell protein in mouse; assay type: functional
How it was run: (§4)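 Female HAN–NmRi mice got thioglycolate ip plus the dose ip (0.5 mL) daily for 3 days and were killed on day 4. Peritoneal cells were washed out, erythrocytes lysed hypo-osmotically, and cells plated at 1.5 × 10^6/mL. They adhered for 2 h and nonadherent cells were rinsed off. Macrophages were given 160 μM ferricytochrome c in HBSS, with or without 200 nM PMA; the blank added 340 U/mL SOD. After 90 min at 37 °C, absorbance was read at […].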

[15] = organism: Mus musculus; test: Compound was tested for its effect on number of peritoneal macrophages at 2.5 microg daily dose in mouse; assay type: functional
How it was run: (§5)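 Female HAN–NmRi mice got thioglycolate ip and the dose ip (0.5 mL) daily for 3 days. On day 4, peritoneal cells were washed out with ice-cold RPMI 1640. Macrophages were counted with trypan blue in a Neubauer chamber, excluding contaminating cells by morphology, and reported in millions as mean ± SEM.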

[16] = organism: Mus musculus; test: Compound was tested for immunomodulatory effect on macrophage activation without costimulation with PMA measured as UV absorption difference with test sample at 0.25 microg daily dose and blank/mg of cell protein in mouse; assay type: functional; how it was run: as §4
[17] = organism: Mus musculus; test: Compound was tested for immunomodulatory effect on macrophage activation without costimulation with PMA measured as UV absorption difference with test sample at 2.5 microg daily dose and blank/mg of cell protein in mouse; assay type: functional; how it was run: as §4
[18] = organism: Mus musculus; test: Compound was tested for its effect on number of total spleen cells at 25 microg daily dose in mouse; assay type: functional; how it was run: as §2
[19] = organism: Mus musculus; test: Compound was tested for its effect on number of peritoneal macrophages at 0.25 microg daily dose in mouse; assay type: functional; how it was run: as §5
[20] = organism: Mus musculus; test: Compound was tested for immunomodulatory effect on macrophage activation with costimulation with PMA measured as UV absorption difference with test sample at 0.25 microg daily dose and blank/mg of cell protein in mouse; assay type: functional; how it was run: as §4
[21] = organism: Mus musculus; test: Compound was tested for its effect on number of B-cells at 0.25 microg daily dose in mouse; assay type: functional, B-cell; how it was run: as §2
[22] = organism: Mus musculus; test: Compound was tested for immunomodulatory effect on macrophage activation with costimulation with PMA measured as UV absorption difference with test sample at 2.5 microg daily dose and blank/mg of cell protein in mouse; assay type: functional; how it was run: as §4
[23] = organism: Mus musculus; test: Compound was tested for blast transformation ability of lymphocytes, stimulated in vitro with Concanavalin A expressed as amount of [3H]-thymidine incorporated in lymphocyte DNA at 0.25 microg daily dose in mouse; assay type: functional; how it was run: as §3
[24] = organism: Mus musculus; test: Compound was tested for its effect on number of B-cells at 25 microg daily dose in mouse; assay type: functional, B-cell; how it was run: as §2
[25] = organism: Mus musculus; test: Compound was tested for its effect on number of T cells at 0.25 microg daily dose in mouse; assay type: functional, T-cell; how it was run: as §2
[26] = organism: Mus musculus; test: Compound was tested for its effect on number of B-cells at 2.5 microg daily dose in mouse; assay type: functional, B-cell; how it was run: as §2
[27] = organism: Mus musculus; test: Compound was tested for its effect on number of peritoneal macrophages at 25 microg daily dose in mouse; assay type: functional; how it was run: as §5
[28] = organism: Mus musculus; test: Compound was tested for immunomodulatory effect on macrophage activation with costimulation with PMA measured as UV absorption difference with test sample at 25 microg daily dose and blank/mg of cell protein in mouse; assay type: functional; how it was run: as §4
[29] = organism: Mus musculus; test: Compound was tested for its effect on number of T cells at 2.5 microg daily dose in mouse; assay type: functional, T-cell; how it was run: as §2
[30] = organism: Mus musculus; test: Compound was tested for blast transformation ability of lymphocytes, stimulated in vitro with Concanavalin A expressed as amount of [3H]thymidine incorporated in lymphocyte DNA at 2.5 microg daily dose in mouse; assay type: functional; how it was run: as §3
[31] = test system: Mus musculus; test: Compound was tested for its ability to enhance nonspecific resistance to expt. fungal infection in mice immunosuppressed with cyclophosphamide and infected with candida albicans at 3x30 mg/kg/day; survival increase = 1/6; assay type: functional; how it was run: as §1
[32] = test system: Mus musculus; test: Compound was tested for its ability to enhance nonspecific resistance to expt. fungal infection in mice immunosuppressed with cyclophosphamide and infected with candida albicans at 3x10 mg/kg/day; survival increase = 1/6; assay type: functional; how it was run: as §1
[33] = test system: Mus musculus; test: Compound was tested for its ability to enhance nonspecific resistance to expt. fungal infection in mice immunosuppressed with cyclophosphamide and infected with candida albicans at 3x 0.1 mg/kg/day; survival increase = 2/6; assay type: functional; how it was run: as §1
[34] = test system: Mus musculus; test: Compound was tested for its ability to enhance nonspecific resistance to expt. fungal infection in mice immunosuppressed with cyclophosphamide and infected with candida albicans at 3x10 mg/kg/day; survival increase = 3/6; assay type: functional; how it was run: as §1
[35] = test system: Mus musculus; test: Compound was tested for its ability to enhance nonspecific resistance to expt. fungal infection in mice immunosuppressed with cyclophosphamide and infected with candida albicans at 3x100 mg/kg/day; survival increase = 3/6; assay type: functional; how it was run: as §1
[36] = test system: Mus musculus; test: Compound was tested for its ability to enhance nonspecific resistance to expt. fungal infection in mice immunosuppressed with cyclophosphamide and infected with candida albicans at 3x1 mg/kg/day; survival increase = 2/6; assay type: functional; how it was run: as §1
[37] = test system: Mus musculus; test: Compound was tested for its ability to enhance nonspecific resistance to expt. fungal infection in mice immunosuppressed with cyclophosphamide and infected with candida albicans at 3x30 mg/kg/day; survival increase = 3/6; assay type: functional; how it was run: as §1
[38] = test system: Mus musculus; test: Compound was tested for its ability to enhance nonspecific resistance to expt. fungal infection in mice immunosuppressed with cyclophosphamide and infected with candida albicans at 3x1 mg/kg/day; survival increase = 3/6; assay type: functional; how it was run: as §1
[39] = test system: Mus musculus; test: Compound was tested for its ability to enhance nonspecific resistance to expt. fungal infection in mice immunosuppressed with cyclophosphamide and infected with candida albicans at 3x 0.1 mg/kg/day; survival increase = 3/6; assay type: functional; how it was run: as §1

CC(=O)N[C@@H]1CCCC[C@H]1OCC(=O)N[C@@H](C)C(=O)N[C@H](CCC(=O)O)C(N)=O gave a Survival increase [1] of 0, a Survival increase [2] of 0 and a Survival increase [3] of 0. For the same molecule, the Survival increase [4] was 1.
CC(=O)N[C@H]1CCCC[C@@H]1OCC(=O)N[C@@H](C)C(=O)N[C@H](CCC(=O)O)C(=O)O gave a Survival increase [1] of 0, a Survival increase [5] of 2 and a Survival increase [6] of 2. It also gave a Survival increase [4] of 1.
For CC(=O)N[C@H]1CCCC[C@@H]1OCC(=O)N[C@@H](C)C(=O)N[C@H](CCC(=O)O)C(N)=O, the Survival increase [7] was 0, the Survival increase [8] was 1 and the Survival increase [9] was 0. For the same molecule, the Survival increase [3] was 0.
With CC(=O)NC1CCCCC1OCC(=O)N[C@@H](C)C(=O)N[C@H](CCC(=O)O)C(=O)O (stereo partly drawn) the Number [10] was 5.66 millions, the Number [11] was 9.72 millions and the Number [12] was 8.14 millions. The “Amount of [3H]thymidine” value [13] was 25990 c.p.m, the Macrophage activation [14] was 489 and the Number [15] was 2.87 millions. It also gave a Macrophage activation [16] of 237, a Macrophage activation [17] of 431 and a Number [18] of 9.93 millions. It also gave a Number [19] of 2.58 millions, a Macrophage activation [20] of 1298 and a Number [21] of 18.42 millions. For the same molecule, the Macrophage activation [22] was 1494, the “Amount of [3H]thymidine” value [23] was 10780 c.p.m and the Number [24] was 20.5 millions. It also gave a Number [25] of 11.7 millions, a Number [26] of 23.76 millions and a Number [27] of 0.92 millions. The Macrophage activation [28] was 1709, the Number [29] was 12.88 millions and the “Amount of [3H]thymidine” value [30] was 16830 c.p.m.
For CCCCCC(=O)NC1CCCCC1OCC(=O)N[C@@H](C)C(=O)N[C@H](CCC(=O)O)C(N)=O (stereo partly drawn), the Survival increase [1] was 0, the Survival increase [31] was 1 and the Survival increase [7] was 0. It also gave a Survival increase [32] of 1.
For CC(=O)N[C@@H]1CCCC[C@H]1OCC(=O)N[C@@H](C)C(=O)N[C@H](CCC(=O)O)C(=O)O, the Survival increase [33] was 2, the Survival increase [34] was 3 and the Survival increase [35] was 3. For the same molecule, the Survival increase [4] was 1.
C[C@H](NC(=O)C1(C)OC2(C)CCCCC2(C)NC1=O)C(=O)N[C@H](CCC(=O)O)C(=O)O (stereo partly drawn) was tested, and the Survival increase [1] was 0, the Survival increase [7] was 0 and the Survival increase [5] was 2. The Survival increase [3] was 0.
Work on CCCCCCCCCCCC(=O)NC1CCCCC1OCC(=O)N[C@@H](C)C(=O)N[C@H](CCC(=O)O)C(N)=O (stereo partly drawn) yielded a Survival increase [1] of 0, a Survival increase [36] of 2 and a Survival increase [34] of 3. The Survival increase [37] was 3.
CC(C)(N1CC1C#N)N1CC1C(N)=O (stereo not drawn) [AZIMEXON] was tested, and the Survival increase [38] was 3, the Survival increase [34] was 3 and the Survival increase [39] was 3. The Survival increase [35] was 3.

Source: ChEMBL document CHEMBL1131471, “N-[trans-2-[[2'-(acetylamino)cyclohexyl]oxy]acetyl]-L-alanyl-D-glutamic acid: a novel immunologically active carbocyclic muramyl dipeptide analogue” (1998)
